Calls of active or inactive are those of the source. The calls are words filed in the database; no cut-off is given here. Where a SMILES comes first, the peptide text is derived from it. Bridges are numbered along the chain shown (N, C = ends). [ ]: non-standard residue; d: D form. S5 = C=CCCC[C@](C)(N)C(=O)O; Nle = CCCC[C@H](N)C(=O)O
What was measured:
[1] = Binding affinity to NHR peptide HR1P in pH 7.2 phosphate buffer at 50 uM after 30 mins by CD spectroscopic method
How it was run: (§1)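 Peptides were at 50 µM final in 50 mM PBS, pH 7.2. Equimolar HR1P/peptide mixtures were incubated at 25 °C for 30 min before CD scanning. α-Helicity was taken from [θ]222, where -33,000 deg cm2/dmol = 100% helix.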

[2] = Inhibition of EGFP-fused MERS-CoV spike protein mediated cell-cell fusion between viral protein expressing human 293T cells and human HuH7 target cells after 4 hrs by inverted fluorescence microscopic analysis; set-up: species or system Middle East respiratory syndrome-related coronavirus
How it was run: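 Huh-7 target cells expressing DPP4 were seeded at 5 × 10^4/well and kept at 37 °C for 5 h. Inhibitors were added, then 293T effector cells co-expressing S protein and EGFP (1 × 10^4/well); 293T/EGFP-only cells served as negative control. After 4 h coculture at 37 °C, fused and unfused cells were counted by fluorescence microscopy.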

Calu-3 = test: Cytotoxicity against human Calu3 cells at 100 uM after 48 hrs by CCK-8 assay; type: cell-based; conditions: calu-3, 48 h
How it was run: (§2)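 Cells (1 × 10^5 per well) were preincubated at 37 °C for 12 h, then given graded peptide concentrations. After 48 h at 37 °C, CCK-8 was added and absorbance at 450 nm was read 2 h later.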

[3] = Cytotoxicity against human HuH7 cells after 48 hrs by CCK-8 assay; type: cell-based, Huh-7; how it was run: as §2
[4] = (§3) Inhibition of MERS-CoV spike protein mediated cell-cell fusion between viral protein expressing human 293T cells and human Calu3 target cells assessed as decrease in pseudovirus infection preincubated with virus for 1 hr followed by HuH7 cells addition measured after 48 hrs by luciferase reporter gene assay; set-up: species or system Middle East respiratory syndrome-related coronavirus
How it was run: (§4)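 Graded peptide concentrations were preincubated with luciferase-reporter pseudovirus bearing MERS-CoV S for 1 h at room temperature. The mixture was added to Huh-7 or Calu-3 cells, with medium refreshed at 12 h. After a further 48 h at 37 °C, luciferase was read. Values are from three independent experiments, mean ± SD.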

[5] = as §3, with “HuH7” for “Calu3”; set-up: species or system Middle East respiratory syndrome-related coronavirus; how it was run: as §4
[6] = Binding affinity to NHR peptide HR1P in pH 7.2 phosphate buffer at 200 uM after 30 mins by N-PAGE analysis
How it was run: (§5)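 Stapled peptide and HR1P, each 200 µM (in 50 mM PBS or ddH2O), were incubated together at 25 °C for 30 min. Samples in Tris-glycine native sample buffer were run on an 18% Tris-glycine gel (pH 8.3 buffer) at 120 V for 3 h at room temperature and stained with Coomassie blue R250.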

[7] = Binding affinity to NHR peptide HR1P in pH 7.2 phosphate buffer assessed as thermal unfolding transition at 50 uM after 30 mins by CD spectroscopic method
How it was run: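 Equimolar HR1P/peptide mixtures, 50 µM final in 50 mM PBS pH 7.2, were preincubated at 25 °C for 30 min. Thermal denaturation was followed by CD at 222 nm over a 10–90 °C gradient at 2 °C/min.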

[8] = Binding affinity to NHR peptide HR1P in pH 7.2 phosphate buffer assessed as formation of alpha-helical complex at 50 uM after 30 mins by CD spectroscopic method; how it was run: as §1
[9] = Binding affinity to NHR peptide HR1P in pH 7.2 phosphate buffer at 250 uM after 30 mins by sedimentation velocity analysis
How it was run: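 HR1P/peptide mixtures at 250 µM in 50 mM PBS were incubated at 25 °C for 30 min. After an initial scan at 3000 rpm for 10 min, sedimentation velocity was run at 60,000 rpm, 280 nm, 20 °C, for 7 h. Weight-averaged molecular weights were obtained by fitting.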

[10] = Binding affinity to NHR peptide HR1P in pH 7.2 phosphate buffer assessed as formation of alpha-helical complex at 200 uM after 30 mins by N-PAGE analysis; how it was run: as §5
[11] = Middle East respiratory syndrome-related coronavirus

Structure (SMILES) | Activity [1] | EC50 [2] [µM] | Activity (Calu-3) | CC50 at 48 h [3] [µM] | Activity [8] | EC50 [5, 11] [µM] | also measured
CSCC[C@H](NC(=O)[C@H](CCC(=O)O)NC(=O)[C@]1(C)CCC/C=C\CCC[C@](C)(NC(C)=O)C(=O)N[C@@H](CC(=O)O)C(=O)N[C@@H](CC(C)C)C(=O)N[C@@H]([C@@H](C)O)C(=O)N1)C(=O)N[C@@H](CC(C)C)C(=O)N[C@@H](CO)C(=O)N[C@@H](CC(C)C)C(=O)N[C@@H](CCC(N)=O)C(=O)N[C@@H](CCC(N)=O)C(=O)N[C@H](C(=O)N[C@H](C(=O)N[C@@H](CCCCN)C(=O)N[C@@H](C)C(=O)N[C@@H](CC(C)C)C(=O)N[C@@H](CC(N)=O)C(=O)N[C@@H](CCC(=O)O)C(=O)N[C@@H](CO)C(=O)N[C@@H](Cc1ccc(O)cc1)C(N)=O)C(C)C)C(C)C | inactive | > 50 | – | – | – | – | –
CCCC[C@H](NC(=O)[C@H](CCC(=O)O)NC(=O)[C@H](Cc1ccc(O)cc1)NC(=O)[C@@H](NC(=O)[C@H](CC(C)C)NC(=O)[C@H](CC(=O)O)NC(=O)[C@H](CC(C)C)NC(C)=O)[C@@H](C)O)C(=O)N[C@@H](CC(C)C)C(=O)N[C@@H](CO)C(=O)N[C@@H](CC(C)C)C(=O)N[C@@H](CCC(N)=O)C(=O)N[C@@]1(C)CCC/C=C\CCC[C@@](C)(C(=O)N[C@@H](CC(C)C)C(=O)N[C@@H](CC(N)=O)C(=O)N[C@@H](CCC(=O)O)C(=O)N[C@@H](CO)C(=O)N[C@@H](Cc2ccc(O)cc2)C(N)=O)NC(=O)[C@H](CCCCN)NC(=O)[C@H](C(C)C)NC(=O)[C@H](C(C)C)NC1=O (Ac-LDLTYE[Nle]LSLQ[S5]VVK[S5]LNESY-NH2; staple (Z) 12-16) | – | 0.63 | Non-Toxic | > 100 | – | – | EC50 [4]: 2.57 µM; EC50 [5]: 2.8 µM
CSCC[C@H](NC(=O)[C@H](CCC(=O)O)NC(=O)[C@H](Cc1ccc(O)cc1)NC(=O)[C@@H](NC(=O)[C@H](CC(C)C)NC(=O)[C@H](CC(=O)O)NC(=O)[C@H](CC(C)C)NC(C)=O)[C@@H](C)O)C(=O)N[C@@H](CC(C)C)C(=O)N[C@@]1(C)CCC/C=C/CCC[C@@](C)(C(=O)N[C@H](C(=O)N[C@@H](CCCCN)C(=O)N[C@@H](C)C(=O)N[C@@H](CC(C)C)C(=O)N[C@@H](CC(N)=O)C(=O)N[C@@H](CCC(=O)O)C(=O)N[C@@H](CO)C(=O)N[C@@H](Cc2ccc(O)cc2)C(N)=O)C(C)C)NC(=O)[C@H](CCC(N)=O)NC(=O)[C@H](CCC(N)=O)NC(=O)[C@H](CC(C)C)NC1=O (Ac-LDLTYEML[S5]LQQ[S5]VKALNESY-NH2; staple (E) 9-13) | inactive | > 50 | – | – | – | – | –
CSCC[C@H](NC(=O)[C@H](CCC(=O)O)NC(=O)[C@H](Cc1ccc(O)cc1)NC(=O)[C@@H](NC(=O)[C@H](CC(C)C)NC(=O)[C@H](CC(=O)O)NC(=O)[C@H](CC(C)C)NC(C)=O)[C@@H](C)O)C(=O)N[C@@H](CC(C)C)C(=O)N[C@@H](CO)C(=O)N[C@@H](CC(C)C)C(=O)N[C@@H](CCC(N)=O)C(=O)N[C@@]1(C)CCC/C=C\CCC[C@@](C)(C(=O)N[C@@H](CC(C)C)C(=O)N[C@@H](CC(N)=O)C(=O)N[C@@H](CCC(=O)O)C(=O)N[C@@H](CO)C(=O)N[C@@H](Cc2ccc(O)cc2)C(N)=O)NC(=O)[C@H](CCCCN)NC(=O)[C@H](C(C)C)NC(=O)[C@H](C(C)C)NC1=O (Ac-LDLTYEMLSLQ[S5]VVK[S5]LNESY-NH2; staple (Z) 12-16) | – | 0.26 | Non-Toxic | > 100 | 35.5% | 3.03 | Activity [6]: Active; Tm [7]: 71.1 °C; EC50 [4, 11]: 2.21 µM; Activity [9]: Active
CSCC[C@H](NC(=O)[C@H](CCC(=O)O)NC(=O)[C@H](Cc1ccc(O)cc1)NC(=O)[C@@H](NC(=O)[C@H](CC(C)C)NC(=O)[C@H](CC(=O)O)NC(=O)[C@H](CC(C)C)NC(C)=O)[C@@H](C)O)C(=O)N[C@@H](CC(C)C)C(=O)N[C@@H](CO)C(=O)N[C@@H](CC(C)C)C(=O)N[C@@]1(C)CCC/C=C/CCC[C@@](C)(C(=O)N[C@@H](C)C(=O)N[C@@H](CC(C)C)C(=O)N[C@@H](CC(N)=O)C(=O)N[C@@H](CCC(=O)O)C(=O)N[C@@H](CO)C(=O)N[C@@H](Cc2ccc(O)cc2)C(N)=O)NC(=O)[C@H](C(C)C)NC(=O)[C@H](C(C)C)NC(=O)[C@H](CCC(N)=O)NC1=O (Ac-LDLTYEMLSL[S5]QVV[S5]ALNESY-NH2; staple (E) 11-15) | – | > 50 | – | – | inactive | – | Activity [10]: inactive
CC[C@H](C)[C@H](NC(=O)[C@H](Cc1ccc(O)cc1)NC(=O)[C@H](CO)NC(=O)[C@H](CCC(=O)O)NC(=O)[C@H](CCC(=O)O)NC(=O)[C@H](CC(C)C)NC(=O)[C@H](CCCCN)NC(=O)[C@H](CCCCN)NC(=O)[C@@H](NC(=O)[C@@H](NC(=O)[C@H](CCC(=O)O)NC(=O)[C@H](CCC(=O)O)NC(=O)[C@H](CC(C)C)NC(=O)[C@H](CCCCN)NC(=O)[C@H](CCCCN)NC(=O)[C@H](CCSC)NC(=O)[C@H](CCC(=O)O)NC(=O)[C@H](Cc1ccc(O)cc1)NC(=O)[C@H](CCC(=O)O)NC(=O)[C@H](CC(C)C)NC(=O)[C@H](CC(=O)O)NC(=O)[C@H](CC(C)C)NC(=O)[C@H](CC(C)C)NC(=O)[C@@H](NC(=O)[C@@H](NC(=O)[C@H](CC(N)=O)NC(=O)[C@@H](NC(=O)[C@H](CCC(N)=O)NC(=O)[C@@H](NC(=O)[C@H](CC(C)C)NC(=O)[C@H](CO)NC(C)=O)[C@@H](C)O)[C@@H](C)CC)[C@@H](C)O)[C@@H](C)O)C(C)C)C(C)C)C(=O)N[C@@H](CC(=O)O)C(=O)N[C@@H](CC(C)C)C(=O)N[C@@H](CCCCN)C(=O)N[C@@H](CCC(=O)O)C(=O)N[C@@H](CC(C)C)C(N)=O | – | 0.75 | – | > 100 | – | 1.07 | –
CSCC[C@@H]1NC(=O)[C@H](CCC(=O)O)NC(=O)[C@H](Cc2ccc(O)cc2)NC(=O)[C@@](C)(NC(=O)[C@H](CC(C)C)NC(=O)[C@H](CC(=O)O)NC(=O)[C@H](CC(C)C)NC(C)=O)CCC/C=C\CCC[C@@](C)(C(=O)N[C@@H](CO)C(=O)N[C@@H](CC(C)C)C(=O)N[C@@H](CCC(N)=O)C(=O)N[C@@H](CCC(N)=O)C(=O)N[C@H](C(=O)N[C@H](C(=O)N[C@@H](CCCCN)C(=O)N[C@@H](C)C(=O)N[C@@H](CC(C)C)C(=O)N[C@@H](CC(N)=O)C(=O)N[C@@H](CCC(=O)O)C(=O)N[C@@H](CO)C(=O)N[C@@H](Cc2ccc(O)cc2)C(N)=O)C(C)C)C(C)C)NC1=O | inactive | > 50 | – | – | – | – | –
CSCC[C@H](NC(=O)[C@H](CCC(=O)O)NC(=O)[C@H](Cc1ccc(O)cc1)NC(=O)[C@@H](NC(=O)[C@H](CC(C)C)NC(=O)[C@H](CC(=O)O)NC(=O)[C@H](CC(C)C)NC(C)=O)[C@@H](C)O)C(=O)N[C@@H](CC(C)C)C(=O)N[C@@H](CO)C(=O)N[C@@H](CC(C)C)C(=O)N[C@@H](CCC(N)=O)C(=O)N[C@@H](CCC(N)=O)C(=O)N[C@H](C(=O)N[C@H](C(=O)N[C@@H](CCCCN)C(=O)N[C@@]1(C)CCC/C=C\CCC[C@@](C)(C(=O)N[C@@H](Cc2ccc(O)cc2)C(N)=O)NC(=O)[C@H](CCC(=O)O)NC(=O)[C@H](CC(N)=O)NC(=O)[C@H](CC(C)C)NC1=O)C(C)C)C(C)C | – | 0.33 | Non-Toxic | > 100 | 45.6% | 0.97 | Activity [6]: Active; Tm [7]: 76.4 °C; EC50 [4, 11]: 1.58 µM; Activity [9]: Active
